Data on 37 compounds can be found in ChEMBL document CHEMBL1122721, “Synthesis and antiarrhythmic activity of new 1-[1-[2-[3-(alkylamino)-2-hydroxypropoxy]phenyl]vinyl]-1 H-imidazoles and related compounds” (J Med Chem, 1984).

One may read the pA2 as a measure of antagonist potency on a negative log scale. One may read the LD50 as the dose expected to kill half of the subjects tested. Higher therefore signals a less toxic substance.

The target in data set [1] is Adrenergic receptor beta (Cavia porcellus). The data set can be described thus: Beta adrenergic receptor blocking activity measured by the chronotropic effect was determined 1 hr after pretreatment of the right atria in guinea pig.
For data set [2], the species on record is Cavia porcellus. The data set is described as follows: Maximal follow rate showing the contractile frequencies of atria to electrical stimulation 10 min after incubation with right atria of guinea pig. The format is functional. The procedure, abridged: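 Isolated right atria driven by electrical stimulation (Dawes' method). Maximal follow rate, the highest contractile frequency the atria follow, measured as an index of refractory period 10 min after incubation with compound.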

For data set [3], the target named is Adrenergic receptor beta (Cavia porcellus). The data set is described as follows: Beta adrenergic receptor blocking activity measured by the inotropic effect was determined 1 hr after pretreament of the right atria in guinea pig.
Data set [4] relates to Mus musculus. The data set is described as follows: Compound was evaluated for ventricular tachycardia activity in intravenously administered mice, 3 min before aconitine infusion, at a dose of 3 mg/kg; S=significant antiarrhythmic effect. On the set-up: dose 3 mg/kg. The format is functional, organism-based. The following applies: Heart. The procedure, abridged: (§1)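 Aconitine arrhythmia model in pentobarbital-anesthetized male mice (20-35 g). Test compound was given iv 3 min or po 30 min before continuous tail-vein infusion of aconitine (0.685 µg/min). Lead II ECG recorded; onset times of ventricular extrasystole (VES) and ventricular tachycardia (VT) were measured.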

A short description of data set [5]: Lethal dose in mice (LD50) (following i.v. dosing). The following applies: mouse, in vivo, iv.
Data set [6] concerns Mus musculus. The data set is described as follows: Compound was evaluated for ventricular extrasystole activity, 3 min before aconitine infusion, at a dose of 3 mg/kg, intravenously administered in mice; S=significant antiarrhythmic effect. On the set-up: dose 3 mg/kg. The following applies: Heart. The format is functional, organism-based. The procedure, abridged:
as §1

For the compound `C=C(c1ccccc1OCC(O)CNC(C)C)n1c(C)cnc1CC` (stereo not drawn), the pA2 is listed as 5.8 in data set [1] and 6.17 in data set [3]. This compound displayed a Decrease in data set [2] of 9.1%.

`C=C(c1cc(Cl)ccc1OCC(O)CNC(C)C)n1cccn1` (stereo not drawn): the values for the pA2 in data set [1] and in data set [3] were 6.76 and 6.74, respectively. For the same compound, the Decrease in data set [2] is listed as 14.3%.

Turning to `C=C(c1cc(Cl)cc(C)c1OCC(O)CNC(C)C)n1ccnc1` (stereo not drawn), the pA2 in data set [1] is 5.22; in data set [3] it was 5.93. For the same compound, in data set [2], the Decrease is on record as 37.9%. The Activity result in data set [4] and in data set [6] was “Anti-arrhythmic” throughout. The LD50 in data set [5] was determined as 48.8 mg/kg.

`C=C(c1c(C)ccc(C)c1OCC(O)CNC(C)(C)C)n1ccnc1` (stereo not drawn): the pA2 stood at 6.36 in data set [1] and 6.47 in data set [3]. The Decrease in data set [2] turned out to be 17.1%.

Turning to `C=C(c1cc(Cl)c(Cl)cc1OCC(O)CNC(C)C)n1ccnc1` (stereo not drawn), the values for the pA2 in data set [1] and in data set [3] were 6.64 and 6.23, respectively. In data set [2], the Decrease is 23.8%.

Regarding `C=C(c1ccccc1OCC(O)CNC(C)C)n1cccn1` (stereo not drawn), the pA2 in data set [1] is listed as 7.44; in data set [3] it was 7.75. The compound also returned a Decrease in data set [2] of 21.6%.

For the compound `C=C(c1c(Cl)ccc(Cl)c1OCC(O)CNC(C)(C)C)n1ccnc1` (stereo not drawn), the pA2 in data set [1] is given as 5.27; in data set [3], 5.41. In data set [2], this compound showed a Decrease of 26.3%.

For the compound `C=C(c1cccc(Cl)c1OCC(O)CNC(C)C)n1ccnc1` (stereo not drawn), the pA2 amounted to 5.66 in data set [1] and 5.63 in data set [3]. Further, the Decrease in data set [2] came out at 28.2%.

Consider `C=C(c1ccccc1OCC(O)CNC(C)C)n1cnc(C(=O)OCC)c1C` (stereo not drawn), for which the pA2 is on record as 6.15 in data set [1] and 6.37 in data set [3].

In the case of `C=C(c1c(C)c(C)cc(Cl)c1OCC(O)CNC(C)(C)C)n1ccnc1` (stereo not drawn), the pA2 in data set [1] was 6.18; in data set [3], 6.21. The Decrease in data set [2] was 31.9%. Also, the Activity result in data set [4] and in data set [6] was “Anti-arrhythmic” in each case. In data set [5], this compound showed a median lethal dose (LD50) of 18.8 mg/kg.

For the compound `C=C(c1cccc(OC)c1OCC(O)CNC(C)C)n1ccnc1` (stereo not drawn), the pA2 is 6.64 in data set [1] and 6.99 in data set [3]. In data set [2], this compound displayed a Decrease of 29%.

Consider `C=C(c1cc(C)cc(C)c1OCC(O)CNC(C)(C)C)n1ccnc1` (stereo not drawn), for which the figures for the pA2 in data set [1] and in data set [3] were 5.55 and 6.58, respectively. In data set [2], the Decrease stood at 31.8%. For the same compound, the Activity entry in data set [4] and in data set [6] was “Anti-arrhythmic” throughout. The compound also yielded an LD50 in data set [5] of 15.9 mg/kg.

In the case of `C=C(c1cc(Cl)cc(Cl)c1OCC(O)CNC(C)C)n1ccnc1` (stereo not drawn), the pA2 is 6.5 in data set [1] and 6.64 in data set [3]. The compound also showed a Decrease in data set [2] of 27.5%.

For the compound `CC(C)NCC(O)COc1ccccc1Cn1ccnc1` (stereo not drawn), the pA2 is on record as 6.69 in data set [1] and 6.66 in data set [3]. The Decrease in data set [2] is listed as 14.2%.

Take `C=C(c1cc(Cl)cc(Cl)c1OCC(O)CNC(C)(C)C)n1ccnc1` (stereo not drawn): the pA2 in data set [1] was 6.3; in data set [3] it was 6.51. In data set [2], this compound returned a Decrease of 27.1%.

With `C/C=C(\c1ccccc1OCC(O)CNC(C)(C)C)n1ccnc1` (stereo not drawn), the pA2 was found to be 7.19 in data set [1] and 7.3 in data set [3]. Besides, the Decrease in data set [2] stood at 14.5%.

For `C=C(c1ccccc1OCC(O)CNC(C)(C)C)n1ccnc1C` (stereo not drawn), the pA2 in data set [1] and in data set [3] was 6.97 throughout. Further, in data set [2], the Decrease is recorded as 27.1%.

`CC(C)=C(c1cc(Cl)ccc1OCC(O)CNC(C)C)n1ccnc1` (stereo not drawn): the results for the pA2 in data set [1] and in data set [3] were 4.9 and 5.19, respectively. The same compound showed a Decrease in data set [2] of 21.6%.

For the compound `C=C(c1cc(Cl)cc(C)c1OCC(O)CNC(C)(C)C)n1ccnc1` (stereo not drawn), the results for the pA2 in data set [1] and in data set [3] were 5.49 and 5.04, respectively. In addition, in data set [2], the Decrease is listed as 27.3%.

Take `C=C(c1ccccc1OCC(O)CNC(C)C)n1ccnc1` (stereo not drawn): the pA2 in data set [1] and in data set [3] was 6.89 each time. For the same compound, the Decrease in data set [2] was determined as 27.1%.

For the compound `C=C(c1c(Cl)cc(Cl)cc1OCC(O)CNC(C)C)n1ccnc1` (stereo not drawn), the figures for the pA2 in data set [1] and in data set [3] were 6.44 and 6.27, respectively. The same compound came in with a Decrease in data set [2] of 19.6%.

With `C=C(c1cccc(OC)c1OCC(O)CNC(C)(C)C)n1cnc2ccccc21` (stereo not drawn), the pA2 in data set [1] and in data set [3] was 7.03 in each case. The same compound returned a Decrease in data set [2] of 39.2%. The Activity result in data set [4] and in data set [6] was “Anti-arrhythmic” each time. In data set [5], this compound had an LD50 of 19.8 mg/kg.

As for `C=C(c1ccccc1OCC(O)CNC(C)(C)C)n1cnc2ccccc21` (stereo not drawn), the pA2 came out at 7.29 in data set [1] and 7.08 in data set [3]. Further, the Activity result in data set [4] and in data set [6] was “Anti-arrhythmic” in each case.

As to `C=C(c1cc(Cl)ccc1OCC(O)CNC(C)C)n1ccnc1` (stereo not drawn), the pA2 is given as 6.3 in data set [1] and 6.41 in data set [3]. In data set [2], the Decrease came to 27.1%.

Take `C=C(c1ccccc1OCC(O)CN1CCCC1)n1ccnc1` (stereo not drawn): the pA2 in data set [1] is 6.13; in data set [3], 6.15. In data set [2], this compound returned a Decrease of 16.7%.

`C=C(c1ccccc1OCC(O)CNC(C)(C)C)n1ccnc1` (stereo not drawn): the figures for the pA2 in data set [1] and in data set [3] were 7.69 and 8.01, respectively. In data set [2], this compound returned a Decrease of 14.1%.

In the case of `C=C(c1ccccc1OCC(O)CNC(C)C)n1cnc(C)c1` (stereo not drawn), the pA2 in data set [1] is 7.19; in data set [3] it was 7.16. Besides, in data set [4], the Activity result is reported as “Anti-arrhythmic”.

As for `CC(C)NCC(O)COc1ccccc1C(C)n1ccnc1` (stereo not drawn), the pA2 in data set [1] was 6.9; in data set [3], 6.83. The compound also displayed a Decrease in data set [2] of 15.6%.

For `C=C(c1ccc(Cl)cc1OCC(O)CNC(C)C)n1ccnc1` (stereo not drawn), the pA2 in data set [1] is recorded as 5.86; in data set [3], 5.95. The Decrease in data set [2] was determined as 26.3%.

Regarding `C=C(c1ccc(Cl)cc1OCC(O)CNC)n1ccnc1` (stereo not drawn), the pA2 in data set [1] was determined as 6.19; in data set [3], 6.21. In data set [2], the Decrease stood at 17.8%.

Consider `C/C=C(\c1ccccc1OCC(O)CNC(C)C)n1ccnc1` (stereo not drawn), for which the values for the pA2 in data set [1] and in data set [3] were 6.52 and 6.76, respectively. This compound also yielded a Decrease in data set [2] of 18.6%.

Consider `CC(C)NCC(O)COc1ccccc1Cn1cccn1` (stereo not drawn), for which the pA2 in data set [1] is given as 7.42; in data set [3] it was 7.54. Further, the Decrease in data set [2] was 28.7%.

Consider `C=C(c1ccccc1OCC(O)CNC(C)C)n1ccnc1C` (stereo not drawn), for which the pA2 in data set [1] and in data set [3] was 6.24 in each case. In data set [2], this compound registered a Decrease of 15%.

In the case of `C=C(c1ccccc1OCC(O)CNC(C)C)n1ccc(=O)cc1` (stereo not drawn), the figures for the pA2 in data set [1] and in data set [3] were 6.2 and 6.19, respectively. The Decrease in data set [2] was 13%.

Turning to `C=C(c1ccccc1OCC(O)CNC(C)C)n1cnc2ccccc21` (stereo not drawn), the figures for the pA2 in data set [1] and in data set [3] were 6.67 and 6.46, respectively. The same compound gave a Decrease in data set [2] of 16.8%.

As to `C=C(c1cccc(OC)c1OCC(O)CNC(C)C)n1cnc2ccccc21` (stereo not drawn), the pA2 in data set [1] worked out at 6.26; in data set [3] it was 6.41. The same compound showed a Decrease in data set [2] of 22.3%.

In the case of `C=C(c1cc(C)cc(C)c1OCC(O)CNC(C)C)n1ccnc1` (stereo not drawn), the pA2 in data set [1] was determined as 5.55; in data set [3] it was 6.31. This compound also came in with a Decrease in data set [2] of 25.9%.
